Experimental data from different studies.
Compare with care: the assays were run in different laboratories.
Target: Serine/threonine-protein kinase 24 (STK24, Homo sapiens, UniProt Q9Y6E0)

Compound | effect on | action | technique | cells | concentration | measurement | result
CCN1CCN(Cc2ccc(NC(=O)c3ccc(C)c(Oc4ccnc5[nH]ccc45)c3)cc2C(F)(F)F)CC1 | target engagement in cells | inhibitor | chemoproteomics | A-375 | 50 nM | inhibition | -10.7%
C[C@@H]1CN(c2cc(-c3nn(C)c4ccc(OC5(C)CC5)cc34)ncn2)C[C@H](C)O1 | cell-free assay |  | competition with immobilised ligand |  | 1 µM | remaining binding | 79%
COc1cc2ncnc(Nc3ccc(Oc4ccccc4)cc3C)c2cc1OC | enzyme activity | inhibitor |  |  | 1 µM | inhibition | 9%
CCCCNc1ncc2c(-c3ccc(F)cc3)nn(C[C@H]3CC[C@H](N)CC3)c2n1 | target engagement in cells | inhibitor | chemoproteomics |  | 20 mM | inhibition | 8.3%
CC(C)(C)c1nc(-c2cccc(NS(=O)(=O)c3c(F)cccc3F)c2F)c(-c2ccnc(N)n2)s1 | enzyme activity | inhibitor | radiometric |  | 1 µM | remaining activity | 14%
COc1cc(/C=C/C(=O)CC(=O)/C=C/c2ccc(O)c(OC)c2)ccc1O | enzyme activity | inhibitor |  |  | 1 µM | activity vs control | 91%
Cn1cncc1C1=CN(c2ncnc3[nH]cnc23)CCS1 | enzyme activity | inhibitor | radiometric |  | 50 nM | inhibition | 13.2%
Oc1cccc(-c2nc(N3CCOCC3)c3oc4ncccc4c3n2)c1 | cell-free assay |  |  |  | 0.5 µM | remaining signal | 100%
C[C@H](NC(=O)c1cnc2n1[C@](C)(Cc1ccc(C#N)cc1)C(=O)N2c1cc(Cl)c(F)c(Cl)c1)C(=O)NC1(c2ccccn2)CC1 | cell-free assay |  | competition with immobilised ligand |  | 1 µM | remaining binding | 100%
COc1cc(-c2cc(-c3ccc(N4CCNCC4)cc3)cnc2C)cc(OC)c1OC | enzyme activity | inhibitor |  |  | 1 µM | inhibition | 4%
CC/C(=N\NC(=O)NCc1cccc(O)c1)c1ccc(O)c(C)c1O | enzyme activity | inhibitor |  |  | 0.1 µM | inhibition | 4.3%
CCCS(=O)(=O)Nc1ccc(F)c(C(=O)c2c[nH]c3ncc(-c4ccc(Cl)cc4)cc23)c1F | enzyme activity | inhibitor |  |  | 1 µM | inhibition | < 20%
Cc1cnc(NC2CCOCC2)nc1-n1cnc(C(=O)NC(CN)c2cc(F)cc(Cl)c2)c1 (stereo not shown) | enzyme activity | inhibitor | radiometric |  | 1 µM | remaining activity | 32%
c1ccc(CNc2nc(N3CCOc4ccccc43)nc3c2CCCC3)cc1 | target engagement in cells | inhibitor | chemoproteomics |  | 20 mM | inhibition | -7%
CC(C)(O)[C@H]1CC[C@H](Nc2ccc3ncc(-c4cccc(C(F)(F)F)c4)n3n2)CC1 | enzyme activity | inhibitor |  |  | 1 µM | remaining activity | 96.1%
O=C(Nc1cnn(-c2csc(C(=O)NC3COC3)c2)c1)Nc1ccccc1Cl | enzyme activity | inhibitor |  |  | 5 µM | remaining activity | 113%
CNC(=O)c1cc(Oc2ccc(NC(=O)Nc3ccc(Cl)c(C(F)(F)F)c3)cc2)ccn1 | enzyme activity | inhibitor |  |  | 0.3 µM | inhibition | -9%

Compound | effect on | action | technique | cells | concentration | measurement | result
CCN(CC)CCNC(=O)c1c(C)[nH]c(/C=C2\C(=O)Nc3ccc(F)cc32)c1C | cell-free assay |  |  |  | 0.5 µM | remaining signal | 39.7%
Cc1ccc(Nc2nccc(N(C)c3ccc4c(C)n(C)nc4c3)n2)cc1S(N)(=O)=O | enzyme activity | inhibitor |  |  | 0.3 µM | inhibition | -5%
CCOCCn1cc(C(=O)Nc2ccc(-n3nc(-c4cccnc4)cc3C(F)(F)F)cn2)ccc1=O | cell-free assay |  | competition with immobilised ligand |  | 1 µM | remaining binding | 100%
O=C1Nc2ccc(Cl)cc2C1=Cc1cc(Cl)c(O)c(Cl)c1 | cell-free assay |  |  |  | 0.5 µM | remaining signal | 104%
O=C(O)[C@@H]1[C@@H](Cn2nnc3ccccc3c2=O)CC[C@H]1C(=O)c1ccc(OCCC2CCOCC2)cc1 | cell-free assay |  | competition with immobilised ligand |  | 1 µM | remaining binding | 99%
Cc1ccc(C(=O)Nc2ccc(CN3CCN(C)CC3)c(C(F)(F)F)c2)cc1C#Cc1cnc2cccnn12 | enzyme activity | inhibitor |  |  | 23.5 nM | remaining activity | 88%
O=C(N[C@H]1CCCCC/C=C\C2C[C@@]2(C(=O)O)NC(=O)[C@@H]2C[C@@H](Oc3ccncc3)CN2C1=O)OC1CCCC1 (stereo partly shown) | binding |  | competition with immobilised ligand |  | 1 µM | remaining binding | 81%
Nc1ncnc2occ(-c3ccc(NC(=O)Nc4cc(C(F)(F)F)ccc4F)cc3)c12 | cell-free assay | inhibitor |  |  | 20 µM | remaining signal | 4%
Cn1c2c(c3ccc(Cl)c(Cl)c31)C(C#N)C(C)(C)NC2=O (stereo not shown) | thermal stability |  | DSF |  | 10 µM | ΔTm | 0.6 °C
NS(=O)(=O)c1cc(NC(=O)C2(c3ccccc3Cl)CC2)ccc1Oc1cccc(Cl)c1 | cell-free assay |  | competition with immobilised ligand |  | 1 µM | remaining binding | 93%
Cn1c2c(Cl)c(Cl)ccc2c2cn[nH]c(=O)c21 | thermal stability |  | DSF |  | 10 µM | ΔTm | 0.7 °C
COc1cc2ncnc(Nc3ccc(F)c(Cl)c3)c2cc1OCCCN1CCOCC1 | cell-free assay |  |  |  | 0.5 µM | remaining signal | 102%
N#CC1(c2ccccn2)CCN(Cc2cc(C(=O)N3CCCC3)c(=O)n3ccccc23)CC1 | cell-free assay |  | competition with immobilised ligand |  | 1 µM | remaining binding | 87%
Cn1c2c(Cl)c(Cl)ccc2c2cc[nH]c(=O)c21 | thermal stability |  | DSF |  | 10 µM | ΔTm | 1.3 °C
CCN1CCN(Cc2ccc(NC(=O)c3ccc(C)c(/C=C/c4cnc5[nH]ccc5c4OC)c3)cc2C(F)(F)F)CC1 | target engagement in cells | inhibitor | chemoproteomics | A-375 | 0.5 µM | inhibition | -36.9%
CN1CCC2(CC1)NC(=O)c1c(c3ccc(Cl)c(Cl)c3n1C)C2C#N (racemic) | thermal stability |  | DSF |  | 10 µM | ΔTm | -0.6 °C
Nc1c(C(=O)NCc2ccc(C(=O)NCCCC3CCCCC3)cc2)cnn1-c1ccccc1 | cell-free assay |  | competition with immobilised ligand |  | 0.1 µM | remaining binding | 91%
